Screening data as filed in PubChem.
Most compounds without a hit are left out; they make up all but 4.7% or so of the library.
aSyn 5UTR inh: MLPCN primary screen, SNCA 5' untranslated region. alpha-synuclein 5'UTR reporter, inhibitor activity. inhibition, % (tested at 7.5 µM). 0.82% of 300,000 active; in the data active = inhibition above about 60%; inconclusive = no clear call, values can overlap the other calls;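 also: H4 neuroglioblastoma cells stably carrying SNCA 5'UTR luciferase fusion; 0% = DMSO wells and 100% = positive control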
Mdm2-MdmX inh: inhibitors of human Mdm2-MdmX association, primary screen, cell-based, luminescence, split luciferase, SaOS-2, uHTS; SaOS-2 split-luciferase Mdm2/MdmX complementation; inhibition, % at 8 µM; 3% of 330,000 active;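 active = inhibition of at least 50% at 8 µM in the primary screen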
Target sequence (O15151 whole entry, looked up): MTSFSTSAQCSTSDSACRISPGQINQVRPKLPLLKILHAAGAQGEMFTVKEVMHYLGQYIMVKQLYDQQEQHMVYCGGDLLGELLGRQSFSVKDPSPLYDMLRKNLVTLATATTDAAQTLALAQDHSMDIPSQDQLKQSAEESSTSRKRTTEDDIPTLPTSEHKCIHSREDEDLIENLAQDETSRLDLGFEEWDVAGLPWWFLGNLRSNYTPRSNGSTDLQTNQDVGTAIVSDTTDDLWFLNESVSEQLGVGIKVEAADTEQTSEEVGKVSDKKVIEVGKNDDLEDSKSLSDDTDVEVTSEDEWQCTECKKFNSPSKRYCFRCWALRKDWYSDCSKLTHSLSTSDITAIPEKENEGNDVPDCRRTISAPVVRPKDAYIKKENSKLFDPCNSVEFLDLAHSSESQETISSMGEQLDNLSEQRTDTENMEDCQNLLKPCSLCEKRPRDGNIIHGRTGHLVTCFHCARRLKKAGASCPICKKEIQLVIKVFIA
Target sequence (Q00987 whole entry, looked up): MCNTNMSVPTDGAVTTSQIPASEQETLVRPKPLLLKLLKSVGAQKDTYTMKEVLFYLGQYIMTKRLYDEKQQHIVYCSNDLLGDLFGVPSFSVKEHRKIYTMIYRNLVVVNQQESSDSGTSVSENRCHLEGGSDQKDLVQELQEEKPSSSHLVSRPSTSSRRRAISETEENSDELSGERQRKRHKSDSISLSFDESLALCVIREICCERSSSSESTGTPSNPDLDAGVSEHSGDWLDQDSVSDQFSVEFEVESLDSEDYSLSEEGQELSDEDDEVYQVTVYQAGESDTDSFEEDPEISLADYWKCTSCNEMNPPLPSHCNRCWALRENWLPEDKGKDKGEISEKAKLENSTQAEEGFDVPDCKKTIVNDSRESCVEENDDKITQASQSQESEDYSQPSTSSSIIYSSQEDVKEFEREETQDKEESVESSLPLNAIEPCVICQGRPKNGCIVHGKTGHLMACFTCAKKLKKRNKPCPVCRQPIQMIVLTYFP
IMP-1 inh: IMP-1 metallo-beta-lactamase inhibitors, primary screen, biochemical, epi-absorbance readout, Pseudomonas aeruginosa enzyme | purified IMP-1, nitrocefin hydrolysis, epi-absorbance fluorescence | inhibition, % at 5.6 µM | 0.45% of 290,000 active | AID 1556, 2009;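 active = inhibition above the mean plus 3 SD of all compounds in the same screening run, cut at about 4.5% in these data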;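 also: 0% = IMP-1 with DMSO and 100% = DMSO wells lacking enzyme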
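System: Purified recombinant IMP-1 metallo-beta-lactamase enzyme | Measured by: Fluorescence quenching readout, ex 480/em 530 nm | Replication: Singlicate | Incubation: 15 min preincubation plus 25 min reaction at 25 °C | Evaluation: Percent inhibition from optical density relative to buffer-blank wells | Benchmarks: DMSO with and without IMP-1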
VIM-2 inhibitor: VIM-2 metallo-beta-lactamase inhibitors, primary screen, biochemical, epi-absorbance readout, Pseudomonas aeruginosa enzyme | purified VIM-2, nitrocefin hydrolysis, epi-absorbance fluorescence | inhibition, % at 5.6 µM | 0.89% of 290,000 active | AID 1527, 2009;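 active = inhibition above the mean of all tested compounds plus 3 SD, cutoff set per screening run, cut at about 7.5% in these data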;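 also: red hydrolysis product quenches plate fluorescence so inhibitors raise well fluorescence; 0% = enzyme with DMSO and 100% = DMSO without enzyme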
697 NFkB inh: inhibitors of PMA/ionomycin-induced NF-kB reporter, 697 cells, primary screen, B-cell NF-kB inhibitor project, cell-based, luminescence, uHTS; 697 B-cell NF-kB luciferase reporter, 16 h; inhibition, % at 4 µM; 0.33% of 330,000 active; in the data active = inhibition above about 35%
Jurkat NFkB inh: inhibitors of induced NF-kB luciferase reporter, primary screen, TCR NF-kB activation inhibitor project, cell-based, luminescence, uHTS | Jurkat, PMA/ionomycin-induced NF-kB luciferase reporter | inhibition, % at 4 µM | 0.53% of 330,000 active; in the data active = inhibition above about 50%
Jurkat NFkB conf: PMA/ionomycin-induced NF-kB reporter inhibitors, Jurkat retest, confirmation, T-cell NF-kB inhibitor project, cell-based, luminescence, single concentration. shares compounds with Jurkat NFkB inh. 27% of 2,700 active. inhibition, % at 4 µM. AID 435020, 2010. Jurkat NF-kB luciferase, 16 h;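 active = inhibition reaching about 45% at 4 µM in either replicate, limit read from the data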;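 also: plate controls were PMA/ionomycin stimulated DMSO wells for no effect and unstimulated DMSO wells for full effect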
Starred values were filed as active, the others as inactive.

Screening CN(C)S(=O)(=O)c1cccc(NC(=S)Nc2ccc3cn[nH]c3c2)c1 returned aSyn 5UTR inh 6.5, Mdm2-MdmX inh -1.1, IMP-1 inh 0.1, VIM-2 inhibitor 2.1, 697 NFkB inh -7.0 and Jurkat NFkB inh 9.6.
For CC(OC(=O)CNC(=O)C1CCCCC1)C(=O)NCc1ccccc1 (stereo unspecified) the results were Mdm2-MdmX inh 3.2, 697 NFkB inh -19.2 and Jurkat NFkB inh -8.2.
Screening O=C(Nc1ccc(N2CCOCC2)c(Cl)c1)c1cccc(F)c1 returned Mdm2-MdmX inh -83.7, IMP-1 inh -3.8, VIM-2 inhibitor -1.3, 697 NFkB inh -142.9, Jurkat NFkB inh -151.5 and Jurkat NFkB conf -96.3.
`NC(=O)CC(NC(=O)Cc1ccc(Cl)cc1)c1ccc(NC2CCCCCCC2)c([N+](=O)[O-])c1` (stereo unspecified) gave aSyn 5UTR inh 8.6, Mdm2-MdmX inh 9.8, IMP-1 inh -2.0, VIM-2 inhibitor -2.6, 697 NFkB inh 3.1 and Jurkat NFkB inh -6.5.
Screening C[C@@H]1CN(c2c(F)c(F)c3c(=O)c(C(=O)O)cn(C4CC4)c3c2F)C[C@H](C)N1 returned aSyn 5UTR inh 3.7, Mdm2-MdmX inh -30.4, IMP-1 inh -2.6, VIM-2 inhibitor 1.3, 697 NFkB inh 2.7 and Jurkat NFkB inh -19.2.
For O=C(NCCNc1ccnc2cc(Cl)ccc12)c1ccccc1F the results were aSyn 5UTR inh -32.6, Mdm2-MdmX inh 11.8, IMP-1 inh -2.7, VIM-2 inhibitor -0.6, 697 NFkB inh -37.2, Jurkat NFkB inh 56.1* and Jurkat NFkB conf 29.2.
`CCN(CC)S(=O)(=O)c1cccc(C(=O)NC(C)C(c2cccs2)N2CCCC2)c1` (stereo unspecified) gave aSyn 5UTR inh 6.0, Mdm2-MdmX inh 29.0, IMP-1 inh 0.8, VIM-2 inhibitor -1.2, 697 NFkB inh 4.2 and Jurkat NFkB inh 2.5.
Screening CCOC(=O)c1[nH]c(C)c(C(=O)Nc2ccccc2F)c1C returned aSyn 5UTR inh -54.1, Mdm2-MdmX inh 34.6, IMP-1 inh -3.7, VIM-2 inhibitor -4.9, 697 NFkB inh -76.9, Jurkat NFkB inh 52.3* and Jurkat NFkB conf 12.8.
For Cc1ccc(NC(=O)/C(Cl)=C\c2ccccc2)cc1 the results were aSyn 5UTR inh -105.2, Mdm2-MdmX inh -161.7, 697 NFkB inh -101.8, Jurkat NFkB inh -223.1 and Jurkat NFkB conf -125.6.
`O=C(Nc1ccc(Oc2cccnc2)nc1)c1ccc(C(F)(F)F)cc1` gave aSyn 5UTR inh -37.8, Mdm2-MdmX inh -3.2, IMP-1 inh 2.3, VIM-2 inhibitor 1.9, 697 NFkB inh -42.3, Jurkat NFkB inh 50.1* and Jurkat NFkB conf 56.5*.
For CC(C)Oc1ccccc1C1CC(=O)Nc2cc3c(cc21)OCCO3 (stereo unspecified) the results were aSyn 5UTR inh 72.8*, Mdm2-MdmX inh 47.6, IMP-1 inh 0.1, VIM-2 inhibitor -0.1, 697 NFkB inh -19.6, Jurkat NFkB inh 78.1* and Jurkat NFkB conf 50.7*.
`Cc1cc(C)n2nc(C(=O)N/N=C/c3cccc(Cl)c3)nc2n1` gave aSyn 5UTR inh -22.4, Mdm2-MdmX inh -4.6, IMP-1 inh -3.8, VIM-2 inhibitor -2.8, 697 NFkB inh 9.8 and Jurkat NFkB inh -2.6.
For CCC(=O)Nc1sc(C(=O)Nc2ccccc2F)c(C)c1C(=O)OC the results were aSyn 5UTR inh -63.5, Mdm2-MdmX inh -41.4, IMP-1 inh -2.5, VIM-2 inhibitor -1.2, 697 NFkB inh -122.0 and Jurkat NFkB inh -84.0.
`COCCn1c(N)c(C(=S)NC(=O)c2cccs2)c(=O)[nH]c1=O` gave aSyn 5UTR inh 2.3, Mdm2-MdmX inh 12.7, IMP-1 inh -2.6, VIM-2 inhibitor -1.6, 697 NFkB inh 13.1 and Jurkat NFkB inh -11.0.
`COc1ccc(/C=C2\CCCC3C2=NN(C(=O)CSc2ncn[nH]2)C3c2ccc(OC)cc2)cc1` (stereo unspecified) gave aSyn 5UTR inh 27.3, Mdm2-MdmX inh 37.0, IMP-1 inh -3.4, VIM-2 inhibitor -4.2, 697 NFkB inh 5.8, Jurkat NFkB inh 61.2* and Jurkat NFkB conf -27.4.
For O=C(NCCC1=CCCCC1)NC12CC3CC(CC(C3)C1)C2 the results were aSyn 5UTR inh -117.8, Mdm2-MdmX inh -112.0, IMP-1 inh -0.5, VIM-2 inhibitor -3.0, 697 NFkB inh -150.3, Jurkat NFkB inh -162.4 and Jurkat NFkB conf -50.1.
Screening CNc1ccccc1C(C)(C)c1cc(-c2cc(C)cc(C)c2)no1 returned aSyn 5UTR inh -21.0, Mdm2-MdmX inh 7.7, IMP-1 inh -3.0, VIM-2 inhibitor 0.4, 697 NFkB inh 12.5 and Jurkat NFkB inh 2.9.
For Cc1ccc(NC(=O)CN2C(=O)NC(Cc3c[nH]c4ccccc34)C2=O)cc1 (stereo unspecified) the results were Mdm2-MdmX inh -9.8, 697 NFkB inh -0.9 and Jurkat NFkB inh -1.5.
CC(=O)N(Cc1cc2ccccc2[nH]c1=O)c1ccc(C)cc1 was read as aSyn 5UTR inh -7.4, Mdm2-MdmX inh 9.4, IMP-1 inh 0.5, VIM-2 inhibitor 0.9, 697 NFkB inh -9.7 and Jurkat NFkB inh -2.3.
`O=C(Nc1ccccc1C(F)(F)F)c1cc2ccccc2o1` gave aSyn 5UTR inh -209.4, Mdm2-MdmX inh -68.8, IMP-1 inh -3.3, VIM-2 inhibitor -1.7, 697 NFkB inh -189.3, Jurkat NFkB inh -151.6 and Jurkat NFkB conf -80.6.
For CN(C)CCCNS(=O)(=O)c1ccc(NC2CCCCCC2)c([N+](=O)[O-])c1 the results were aSyn 5UTR inh -29.8, Mdm2-MdmX inh 45.6, IMP-1 inh -2.6, VIM-2 inhibitor -1.8, 697 NFkB inh -26.0, Jurkat NFkB inh 55.6* and Jurkat NFkB conf 22.6.
Screening O=C(Nc1ccc(F)cc1F)c1cc2ncc(CCCl)cn2n1 returned aSyn 5UTR inh 8.4, Mdm2-MdmX inh -13.7, IMP-1 inh -1.7, VIM-2 inhibitor -4.5, 697 NFkB inh 5.6 and Jurkat NFkB inh -6.8.
For COC(=O)c1ccc(/C=C/c2ccc3cccc(OC)c3n2)cc1 the results were aSyn 5UTR inh -96.9, Mdm2-MdmX inh 30.7, IMP-1 inh -3.4, VIM-2 inhibitor -4.1, 697 NFkB inh -26.6 and Jurkat NFkB inh -21.0.
Screening COc1cc(NC(=O)c2cnc(N)s2)cc(C(=O)Nc2cccc(C(F)(F)F)c2)c1 returned aSyn 5UTR inh -50.6, Mdm2-MdmX inh 35.2, 697 NFkB inh -18.2 and Jurkat NFkB inh -20.5.
`COC(=O)CSc1nsc(SCC(=O)OC)n1` gave aSyn 5UTR inh -14.8, Mdm2-MdmX inh -2.3, IMP-1 inh -2.6, VIM-2 inhibitor -3.3, 697 NFkB inh -45.7, Jurkat NFkB inh 62.3* and Jurkat NFkB conf 10.1.
Screening COC(=O)c1[nH]c2c(c1C)C(=O)CC(c1cc(OC)ccc1OC)C2 (stereo unspecified) returned aSyn 5UTR inh -29.1, Mdm2-MdmX inh 48.5, IMP-1 inh -4.8, VIM-2 inhibitor -1.5, 697 NFkB inh -26.6, Jurkat NFkB inh 61.3* and Jurkat NFkB conf 29.5.
